# Calls of active or inactive are those of the source.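 Rule for the calls, unless noted: active = viability at or below 10% of carrier control in both of two separate runs; inconclusive = viability at or below 10% in only one of the two runs; inactive = the rest.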
# How the values were obtained:
# [1] = reducers of endogenous Her2 protein level, primary screen, SKBR3 breast tumor cells, AlphaScreen, ATP viability (AID 461;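 active = Her2 level under about 52% in both replicate screens, with viability over 70% of control, limit read from the data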;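 for Her2 level: lower value means less Her2 protein in the cells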;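 for viability: percent of carrier control wells set as 100% viability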); settings: 18-24 h, measured here: SKBR3 viability, ATP luminescence, at 10 µM
# [2] = molecular target: Receptor tyrosine-protein kinase erbB-2 (Homo sapiens) (UniProt P04626); experiment: as above; settings: 18-24 h, at 10 µM, stronger effect = lower value
# [3] = SK-BR-3 cell growth inhibitors, pilot screen, 24 h, human (AID 572); settings: SK-BR-3 viability, CellTiter-Glo luminescence, at 10 µM, stronger effect = lower value;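 note: compound exposure lasted between 18 and 24 h rather than exactly 24 h; 100% = carrier-treated control wells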
# [4] = HUVEC growth inhibition – cell-based, human, primary screen (AID 575;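 active = viability at or below 30% in both replicate assays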;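 note: 100% = median of untreated cell wells with 0.1% DMSO on each plate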); settings: HUVEC proliferation, CellTiter-Glo luminescence, 72 h; at 10 µM; stronger effect = lower value
# Outline: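 Assay system: primary human umbilical vein endothelial cells / Buffer or medium: endothelial basal medium with 2% FBS plus growth supplements / Compound dosing: one dose, 10 µM final, 0.1% DMSO / Timing: 72 h treatment at 37 °C / Signal: CTG luminescence / Benchmarks: 32 DMSO-only cell-control wells (high), 32 MePR drug-control wells (low) per plate / Plate: collagen-coated 384-well format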
# [5] = growth inhibitors of H69AR lung tumor, primary screen, human, duplicate replicates (AID 580;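 active = viability at or under a set limit in both replicates, limit being median viability minus 3 SD, cut at about 48% in these data, passing the limit was not always enough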;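 note: 100% = mean luminescence of untreated wells and 0% = no signal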); settings: H69AR lung tumor cells viability, ATP luminescence, 72 h; at 10 µM; stronger effect = lower value
# [6] = reversal of MRP1-mediated doxorubicin resistance, pilot screen, H69AR cells, doxorubicin co-treatment (AID 601;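 active = viability loss from added drug above about 55%, and viability with drug at most 40%, in both replicates, limit read from the data, passing the limit was not always enough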); settings: CellTiter-Glo, 72 h, at 10 µM; for differential viability (reversal): stronger effect = higher value
# [7] = 384-well plate pilot, post-Golgi transport modulator project, inhibition of yeast transport mutant growth (AID 636; in the data active = inhibition above about 31%); settings: absorbance 615 nm, about 18 h, stronger effect = higher value
# [8] = growth suppression of yeast trafficking mutant, preliminary HTS, modulators of trafficking downstream of Golgi apparatus project, 1536-format plate, OD 615 nm (AID 637; in the data active = inhibition above about 30%); settings: yeast transport mutant growth, absorbance 615 nm, 18 h; stronger effect = higher value
# [9] = H69AR cells + 2 uM doxorubicin, measured here: viability with 2 uM doxorubicin, stronger effect = lower value
# [10] = H69AR cells, compound alone cytotoxicity
# Sequence of Receptor tyrosine-protein kinase erbB-2 (Homo sapiens) (P04626 whole entry, looked up): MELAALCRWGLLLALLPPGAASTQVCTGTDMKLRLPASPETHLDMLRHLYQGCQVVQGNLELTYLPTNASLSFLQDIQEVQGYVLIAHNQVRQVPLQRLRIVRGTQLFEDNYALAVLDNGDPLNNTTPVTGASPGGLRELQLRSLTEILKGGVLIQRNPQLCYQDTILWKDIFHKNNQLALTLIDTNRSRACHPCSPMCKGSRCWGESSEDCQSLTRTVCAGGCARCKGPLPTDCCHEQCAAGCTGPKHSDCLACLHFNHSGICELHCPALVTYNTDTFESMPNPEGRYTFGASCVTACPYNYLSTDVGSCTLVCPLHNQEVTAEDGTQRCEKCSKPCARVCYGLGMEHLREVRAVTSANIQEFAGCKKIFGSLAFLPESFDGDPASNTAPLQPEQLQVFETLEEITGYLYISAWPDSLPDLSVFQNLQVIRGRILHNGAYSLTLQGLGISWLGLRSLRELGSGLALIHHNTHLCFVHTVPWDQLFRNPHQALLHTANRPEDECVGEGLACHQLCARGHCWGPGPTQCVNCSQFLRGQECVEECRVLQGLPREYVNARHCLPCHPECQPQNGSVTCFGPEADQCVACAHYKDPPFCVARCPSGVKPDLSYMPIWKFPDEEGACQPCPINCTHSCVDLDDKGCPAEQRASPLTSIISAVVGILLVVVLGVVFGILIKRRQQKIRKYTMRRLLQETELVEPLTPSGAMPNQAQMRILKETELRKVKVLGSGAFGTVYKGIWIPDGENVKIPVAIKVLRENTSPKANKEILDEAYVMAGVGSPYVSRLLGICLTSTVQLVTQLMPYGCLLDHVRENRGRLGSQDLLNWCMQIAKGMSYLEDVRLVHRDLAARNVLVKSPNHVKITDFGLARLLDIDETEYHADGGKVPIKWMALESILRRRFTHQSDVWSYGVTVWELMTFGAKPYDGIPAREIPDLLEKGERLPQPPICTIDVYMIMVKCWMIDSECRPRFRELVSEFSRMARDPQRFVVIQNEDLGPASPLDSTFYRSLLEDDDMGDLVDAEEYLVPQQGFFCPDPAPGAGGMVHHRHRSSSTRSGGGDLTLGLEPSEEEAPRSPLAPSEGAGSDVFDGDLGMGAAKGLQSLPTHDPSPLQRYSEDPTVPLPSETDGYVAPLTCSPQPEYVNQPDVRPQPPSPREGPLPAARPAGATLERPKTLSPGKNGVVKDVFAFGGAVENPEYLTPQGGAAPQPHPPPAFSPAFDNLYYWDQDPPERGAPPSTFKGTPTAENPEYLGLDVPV
SMILES,viability [1] [%],Her2 level [2],viability [3],viability [4],viability [5],differential viability (reversal) ([6]; H69AR cells + 2 uM doxorubicin),"viability [6, 9] [%]","viability [6, 10] [%]",inhibition [7],inhibition [8]
CCCOc1ccc(OCCSc2ncccn2)cc1,97,91% (inactive),97% (inactive),99.6% (inactive),102% (inactive),18.8% (inactive),83.1,102,-6.67% (inactive),-0.79% (inactive)
O=C(OCCCCN1C(=O)c2ccccc2C1=O)c1n[nH]c2ccccc12,92.5,86% (inactive),92.5% (inactive),76.4% (inactive),101% (inactive),6.39% (inactive),94.9,101,-7.67% (inactive),4.29% (inactive)
CSc1nc(C)cc(Oc2ccc(=O)n(C)n2)n1,97,89.5% (inactive),97% (inactive),112% (inactive),90.5% (inactive),11.8% (inactive),78.7,90.5,-3.92% (inactive),-3.28% (inactive)
CCOc1ccc(Oc2nc(Nc3ccc(C)cc3)nc(N(C)C)n2)nn1,85.5,92% (inactive),85.5% (inactive),89.3% (inactive),95.3% (inactive),11.3% (inactive),84,95.3,-4.19% (inactive),1.97% (inactive)
CN(C(=O)c1cc2sccc2n1C)C1CCCCC1,91,106% (inactive),91% (inactive),87.7% (inactive),100% (inactive),14.7% (inactive),85.7,100,-7.3% (inactive),-2.13% (inactive)
CCc1cccc2c(=O)c(C(=O)N3CCCCCC3)c[nH]c12,104,102% (inactive),104% (inactive),98.4% (inactive),97.5% (inactive),1.41% (inactive),96.1,97.5,-2% (inactive),-6.94% (inactive)
CCCC(=O)Nc1nnc(Sc2ccc(N(C)C)cc2)s1,100,90% (inactive),100% (inactive),80.3% (inactive),101% (inactive),15.3% (inactive),85.4,101,-5.2% (inactive),-8.73% (inactive)
CCN1CCN(c2ncc(C(=O)N3CCN(c4ccccc4OC)CC3)c3ccccc23)CC1,81,87.5% (inactive),81% (inactive),98.8% (inactive),101% (inactive),14.7% (inactive),86.7,101,-5.68% (inactive),-1.8% (inactive)
CC(C)(C)C1=C[C@@H](CO)C[C@@H](CO)C1,86,87% (inactive),86% (inactive),94.2% (inactive),87.3% (inactive),-0.585% (inactive),87.9,87.3,-4.13% (inactive),-5.08% (inactive)
COc1ccc(NC2c3ncccc3C(=O)N2Cc2ccccc2)c(OC)c1 (stereo not given),101,85.5% (inactive),101% (inactive),93.8% (inactive),95.8% (inactive),4.3% (inactive),91.5,95.8,-1.56% (inactive),1.75% (inactive)
CCOC(=O)c1ccccc1NC(=O)N1CCn2c(C)ccc2C1CC (stereo not given),107,88% (inactive),107% (inactive),103% (inactive),84.8% (inactive),1.62% (inactive),83.2,84.8,-4.46% (inactive),-4.92% (inactive)
O=C(c1cnsn1)N1CCN(c2ccccn2)CC1,122,75% (inactive),122% (inactive),100% (inactive),102% (inactive),10.7% (inactive),91.7,102,-0.66% (inactive),-5.87% (inactive)
CCn1c(=O)cc(SCC(=O)N2CCOCC2)c2ccccc21,92,75% (inactive),92% (inactive),63.1% (inactive),85.4% (inactive),17.4% (inactive),68,85.4,-6.05% (inactive),-3.45% (inactive)
CC(C)C1C2=C(CC(C)(C)CC2=O)ON1c1ccccc1 (stereo not given),90,90% (inactive),90% (inactive),95.8% (inactive),93% (inactive),-2.63% (inactive),95.7,93,-1.6% (inactive),-0.48% (inactive)
NC(=O)CSc1nnc(-c2cnccn2)n1-c1ccccc1,114,97% (inactive),114% (inactive),103% (inactive),89.8% (inactive),7.27% (inactive),82.5,89.8,-5.07% (inactive),1.13% (inactive)
CCOC(=O)C1CCN(c2c(NCCCN(CC)c3ccccc3)c(=O)c2=O)CC1,83.5,86.5% (inactive),83.5% (inactive),91.9% (inactive),81.1% (inactive),8.21% (inactive),72.9,81.1,-1.18% (inactive),0.18% (inactive)

# Reference: PubChem BioAssay
